Where “and” joins values, the source holds several entries; their conditions need not be identical. Equal values may be shown once. Entries after “also recorded” stand apart in the source; their conditions may differ. K(Me2NCp) = not defined here; CbOH = not defined here
Columns and labels:
[1] = Absorption and fluorescence spectroscopy, quantum yield; format: physicochemical; settings: for λabs max / λem max / Quantum yield: 20% DMSO in water; for λabs max / λem max: room temperature; for Quantum yield: relative to ICG in DMSO, QY=0.12
Procedure, shortened: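 Test compounds dissolved in spectral-grade DMSO, diluted in 20% DMSO/water, and read at room temperature. Fluorescence was excited at 700 nm with 5 nm slits, keeping absorbance below 0.1. Molar absorptivity was averaged from three-point measurements at the absorption maximum. Quantum yield was taken relative to ICG in 100% DMSO. Probe in assay buffer was split: one half diluted with water to 1 mL, the other cleaved by caspase-3, then diluted likewise.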

[2] = Fluorescence lifetime measurement; format: physicochemical; settings: 20% DMSO/water, excitation 773 nm, detection 820 nm, room temperature
Procedure, shortened: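 TCSPC used a 773 nm pulsed LED source at 1 MHz, with detection at 90°. Counts were binned at 6.88 ps/channel until the peak reached 10,000, on a 50 ns scale. Instrument response came from Rayleigh scatter of 0.03% Ludox-40. Decays in 20% DMSO/water were fitted to two exponentials, discarding components contributing <3%.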

[3] = dissolved in 100% DMSO; reference value used for comparison; cited from earlier work
[4] = tested on: A549 cells; format: cell-based, human; settings: 5 μM paclitaxel for 2 h; read out by fluorescence of 5
Procedure, shortened: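 A549 cells were grown in Ham's F12K with 10% FBS and penicillin/streptomycin at 37°C, 5% CO2, seeded at 1×10^5/well in chamber slides overnight. Cells were loaded with 10 μM probe using GeneJuice in Opti-MEM for 24 h at 37°C. Paclitaxel was given for 2 h at 37°C, then three PBS washes. NIR confocal imaging (785 nm laser) read mean cytoplasmic intensity (Ex/Em 785/805–830) in 12 cells; mean ± SD, t-test.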

[5] = tested on: caspase-3; settings: cited from earlier work; for Km: read-out: KM of standard substrate
[6] = molecular target: T1, recombinant human caspase-3 (Homo sapiens, UniProt P42574); test: Caspase-3 enzyme kinetics of the NIR substrates; format: biochemical
T1 sequence (P42574 29-175 limits assumed): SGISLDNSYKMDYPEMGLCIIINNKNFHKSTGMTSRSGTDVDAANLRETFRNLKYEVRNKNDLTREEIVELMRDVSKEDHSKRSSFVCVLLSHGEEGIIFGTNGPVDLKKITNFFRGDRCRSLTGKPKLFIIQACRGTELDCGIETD
T1 sequence (P42574 176-277 limits assumed): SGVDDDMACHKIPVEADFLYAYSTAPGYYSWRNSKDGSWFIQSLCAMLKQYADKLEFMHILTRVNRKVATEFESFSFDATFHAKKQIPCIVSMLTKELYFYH
Procedure, shortened: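 Active sites were titrated with Ac-DEVD-pNA (2.5–50 μM, 25°C, absorbance […] nm). Substrate (0.5–100 μM; DMSO stock) hydrolysis was followed by NIR fluorescence (ex 785/em 805 nm) over time. Linear slope ÷ complete-hydrolysis fluorescence × [S] gave vo, fitted to Michaelis–Menten. kcat/KM was computed; ± SEM.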

Molecule	λabs max [1]	λem max [1] [nm]	Quantum yield [1]	kcat of standard substrate [5] [s⁻¹]	Km [5] [µM]	also measured
CC1(C)C(/C=C/C=C/C=C/C=C2/N(CCC(=O)O)c3ccc4ccccc4c3C2(C)C)=[N+](CCC(=O)[O-])c2ccc3ccccc3c21 [Compound 2, cypate, reference compound]	783 nm	808	0.031			Lifetime [2]: 0.25 ns
CC1(C)C(/C=C/C=C/C=C/C=C2\N(CCCCS(=O)(=O)O)c3ccc4ccccc4c3C2(C)C)=[N+](CCCCS(=O)(=O)[O-])c2ccc3ccccc3c21 [ICG, indocyanine green]						Fluorescence quantum yield of the standard [3]: 0.12
CC(=O)O[C@H]1C(=O)[C@@]2(C)[C@H]([C@H](OC(=O)c3ccccc3)[C@]3(O)C[C@H](OC(=O)[C@H](O)[C@@H](NC(=O)c4ccccc4)c4ccccc4)C(C)=C1C3(C)C)[C@]1(OC(C)=O)CO[C@@H]1C[C@@H]2O [paclitaxel]						Activation of caspase-3 in A549 cells [4]: sufficient to activate caspase-3
Ac-DEVD-AMC				0.75	9.7	
Ac-DEVD-pNA				2.4	11	
AcGK(Me2NCp)-DEVD-APK(CbOH)-NH2 ({Ac-Gly-K(Me2NCp)}-DEVDAPK(CbOH)-NH2; reading uncertain; also: printed as AcGK(Me2NCp)-DEVD-APK(CbOH)-NH2) [Compound 5]	759 nm and 790 nm	763	<0.001			kcat (turnover number) ([6]; 5 (0.5 to 100 μM) with caspase 3 (290 pM), 10 mM PIPES pH 7.4, 2 mM EDTA, 0.1% CHAPS, 5 mM DTT, triplicate, λex=785 nm, λem=805 nm, ± standard error of the mean, SEM): 1.02 ± 0.06 s⁻¹; Cleavage (hydrolysis) by caspase-3, in words ([6]; assay buffer pH 7.4, recombinant human caspase-3): cleaved more readily than 4; also recorded: readily cleaved; kcat/KM (catalytic efficiency) ([6]; caspase-3, computed from kcat and KM): 68000 M⁻¹ s⁻¹; Km ([6]; read-out: KM (Michaelis-Menten constant), 5 (0.5 to 100 μM) with caspase 3 (290 pM), 10 mM PIPES pH 7.4, 2 mM EDTA, 0.1% CHAPS, 5 mM DTT, triplicate, λex=785 nm, λem=805 nm, ± standard error of the mean, SEM): 15 ± 3 µM; Ratio F760/F810 of emission after cleavage ([1]; 5 after enzymatic cleavage by caspase-3, diluted with water): 7.16

From article PMC2913166 (Molecular pharmaceutics, 2009)
